How the values were obtained:
[1] = target: Mast/stem cell growth factor receptor Kit (Homo sapiens, UniProt P10721); assay: Inhibition of KIT using Bio-HER2tide as substrate by TR-FRET assay in presence of 50 uM of ATP
[2] = target: Hepatocyte growth factor receptor (Homo sapiens, UniProt P08581); assay: Inhibition of MET using Bio-HER2tide as substrate by TR-FRET assay in presence of 50 uM of ATP
[3] = target: Vascular endothelial growth factor receptor 2 (Homo sapiens, UniProt P35968); assay: Inhibition of KDR using Bio-Gastrintide as substrate by TR-FRET assay in presence of 50 uM of ATP
Vascular endothelial growth factor receptor 2, sequence (P35968 whole entry): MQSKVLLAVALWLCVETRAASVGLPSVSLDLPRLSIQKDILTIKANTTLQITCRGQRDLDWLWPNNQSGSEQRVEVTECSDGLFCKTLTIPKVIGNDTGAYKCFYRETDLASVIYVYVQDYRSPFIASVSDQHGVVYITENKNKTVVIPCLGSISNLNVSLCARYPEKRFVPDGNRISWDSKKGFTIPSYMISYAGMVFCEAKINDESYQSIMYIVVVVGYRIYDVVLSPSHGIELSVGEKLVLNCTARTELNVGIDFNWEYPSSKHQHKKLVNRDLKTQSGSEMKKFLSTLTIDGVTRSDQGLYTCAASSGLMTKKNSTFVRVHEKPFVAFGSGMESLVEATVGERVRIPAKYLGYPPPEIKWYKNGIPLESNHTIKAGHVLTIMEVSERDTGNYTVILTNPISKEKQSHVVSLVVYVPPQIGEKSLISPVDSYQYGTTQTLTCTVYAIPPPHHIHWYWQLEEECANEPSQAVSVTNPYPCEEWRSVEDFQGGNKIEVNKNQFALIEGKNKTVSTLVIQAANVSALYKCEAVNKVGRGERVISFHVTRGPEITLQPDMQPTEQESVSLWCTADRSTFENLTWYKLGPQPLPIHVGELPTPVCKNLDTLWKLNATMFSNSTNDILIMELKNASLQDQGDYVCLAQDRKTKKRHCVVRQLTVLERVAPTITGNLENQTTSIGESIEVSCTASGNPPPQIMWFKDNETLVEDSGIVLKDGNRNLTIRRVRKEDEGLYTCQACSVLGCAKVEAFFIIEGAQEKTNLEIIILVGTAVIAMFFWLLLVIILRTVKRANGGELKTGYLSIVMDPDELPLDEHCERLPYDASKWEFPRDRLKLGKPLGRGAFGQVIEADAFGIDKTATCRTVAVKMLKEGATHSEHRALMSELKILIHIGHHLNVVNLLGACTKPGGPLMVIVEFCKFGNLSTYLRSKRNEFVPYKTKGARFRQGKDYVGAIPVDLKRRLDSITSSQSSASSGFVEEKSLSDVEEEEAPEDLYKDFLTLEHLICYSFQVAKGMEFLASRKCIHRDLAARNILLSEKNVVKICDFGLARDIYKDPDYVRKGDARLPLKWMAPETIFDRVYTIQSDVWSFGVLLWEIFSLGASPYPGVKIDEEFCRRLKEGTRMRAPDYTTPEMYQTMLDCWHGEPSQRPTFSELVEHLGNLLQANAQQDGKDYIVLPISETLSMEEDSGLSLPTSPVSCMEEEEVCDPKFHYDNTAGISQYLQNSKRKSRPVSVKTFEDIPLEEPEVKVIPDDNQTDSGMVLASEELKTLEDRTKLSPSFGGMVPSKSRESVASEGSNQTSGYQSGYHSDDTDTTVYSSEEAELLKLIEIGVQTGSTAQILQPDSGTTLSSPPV

[4] = Clearance in mouse liver microsomes assessed as per mg of protein after 30 mins by LC/MS analysis; assay type: ADME, Microsome; settings: read-out: CLH
How it was run: (§1)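 1 µM compound incubated at 37 °C for 30 min with liver microsomes (0.5 mg protein/mL) in 50 mM phosphate buffer pH 7.4 with 1 mM NADPH. Reaction stopped with threefold volume of acetonitrile and centrifuged. Remaining compound in supernatant quantified by LC/MS.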

[5] = target: ALK tyrosine kinase receptor (Homo sapiens, UniProt Q9UM73)
ALK tyrosine kinase receptor, sequence (Q9UM73 whole entry): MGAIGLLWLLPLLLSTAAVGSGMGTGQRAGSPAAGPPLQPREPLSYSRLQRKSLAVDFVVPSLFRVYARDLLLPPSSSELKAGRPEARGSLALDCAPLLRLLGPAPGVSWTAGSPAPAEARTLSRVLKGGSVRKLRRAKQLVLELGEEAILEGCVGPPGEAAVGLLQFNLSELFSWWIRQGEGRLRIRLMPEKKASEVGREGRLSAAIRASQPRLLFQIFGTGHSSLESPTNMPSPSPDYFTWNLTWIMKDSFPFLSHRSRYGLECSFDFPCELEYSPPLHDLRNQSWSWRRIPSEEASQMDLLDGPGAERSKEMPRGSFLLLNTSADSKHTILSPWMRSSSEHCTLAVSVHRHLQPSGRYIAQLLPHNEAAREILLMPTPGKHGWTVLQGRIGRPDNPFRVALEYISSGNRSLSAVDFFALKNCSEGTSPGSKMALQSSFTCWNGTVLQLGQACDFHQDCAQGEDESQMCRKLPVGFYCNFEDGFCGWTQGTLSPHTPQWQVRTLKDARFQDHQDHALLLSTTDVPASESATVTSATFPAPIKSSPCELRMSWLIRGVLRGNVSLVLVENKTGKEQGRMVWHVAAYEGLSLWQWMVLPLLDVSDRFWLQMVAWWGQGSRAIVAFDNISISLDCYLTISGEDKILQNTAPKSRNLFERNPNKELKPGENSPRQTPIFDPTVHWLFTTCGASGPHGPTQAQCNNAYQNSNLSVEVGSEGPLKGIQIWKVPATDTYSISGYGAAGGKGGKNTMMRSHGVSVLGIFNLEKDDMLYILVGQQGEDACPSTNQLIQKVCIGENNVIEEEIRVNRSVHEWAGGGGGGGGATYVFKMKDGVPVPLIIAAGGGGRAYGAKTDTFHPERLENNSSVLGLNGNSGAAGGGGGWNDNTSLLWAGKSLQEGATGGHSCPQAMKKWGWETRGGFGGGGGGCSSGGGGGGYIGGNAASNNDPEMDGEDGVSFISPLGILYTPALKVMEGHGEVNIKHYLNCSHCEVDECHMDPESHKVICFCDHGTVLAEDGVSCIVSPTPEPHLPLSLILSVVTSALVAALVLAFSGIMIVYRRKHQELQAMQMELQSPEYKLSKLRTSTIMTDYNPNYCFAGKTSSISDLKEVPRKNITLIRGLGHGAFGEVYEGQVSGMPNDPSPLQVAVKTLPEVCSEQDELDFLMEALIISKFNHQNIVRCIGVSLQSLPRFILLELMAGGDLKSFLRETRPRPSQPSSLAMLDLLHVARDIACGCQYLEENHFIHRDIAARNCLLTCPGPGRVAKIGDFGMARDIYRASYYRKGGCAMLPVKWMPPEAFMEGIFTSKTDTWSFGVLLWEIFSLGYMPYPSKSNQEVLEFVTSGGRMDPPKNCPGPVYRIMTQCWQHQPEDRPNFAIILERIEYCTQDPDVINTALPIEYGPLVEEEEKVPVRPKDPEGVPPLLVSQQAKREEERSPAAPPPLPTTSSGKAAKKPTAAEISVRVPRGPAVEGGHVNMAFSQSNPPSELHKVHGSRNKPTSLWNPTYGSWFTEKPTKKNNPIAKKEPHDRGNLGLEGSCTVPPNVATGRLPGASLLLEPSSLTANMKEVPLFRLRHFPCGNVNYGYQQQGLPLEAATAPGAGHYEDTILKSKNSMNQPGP

[6] = Clearance in human liver microsomes assessed as per mg of protein after 30 mins by LC/MS analysis; assay type: ADME, Microsome; settings: read-out: CLH; how it was run: as §1
KARPAS-299 [7] = assay: Antiproliferative activity against human KARPAS299 cells after 96 hrs by cell counting assay; assay type: functional, cell-based; settings: KARPAS-299, 96 h
How it was run: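 KARPAS-299 cells exposed to a range of compound concentrations for 96 h. Growth inhibition read by Cell Counting Kit-8.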

[8] = Cmax in Sprague-Dawley rat at 1 mg/kg, po; assay type: ADME, organism-based; design: dose 1 mg/kg, route oral; settings: in vivo
How it was run: (§2)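 Sprague–Dawley rats, n = 3 per group, dosed po or iv at 1 mg/kg in 10% N,N-dimethylacetamide, 20% HP-β-CD and 0.02 M HCl in water. Heparinized blood taken at 0.08–72 h after iv and 0.50–72 h after po. Plasma analysed by LC–MS/MS.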

[9] = Half life in Sprague-Dawley rat at 1 mg/kg, po; assay type: ADME, organism-based; design: dose 1 mg/kg, route oral; settings: in vivo; how it was run: as §2
in vivo [10] = settings: cynomolgus monkey, iv, 0.5 mg/kg
in vivo [11] = settings: cynomolgus monkey, po, 0.5 mg/kg
[12] = Cmax in cynomolgus monkey at 0.5 mg/kg, po; assay type: ADME, organism-based, Macaca fascicularis; design: dose 0.5 mg/kg, route oral; settings: in vivo
How it was run: (§3)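 Fasted cynomolgus monkeys, n = 2 per group, dosed po or iv at 0.5 mg/kg in 10% DMSO, 20% HP-β-CD and 0.02 M HCl in water. Heparinized blood sampled at 0.08–48 h after iv and 0.50–48 h after po. Plasma quantified by LC–MS/MS.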

Mus musculus = assay: Toxicity in human NCI-H2228 cells expressing EML4-ALK xenografted mouse model assessed as body weight loss at 20 mg/kg, po; settings: in vivo
[13] = Volume of distribution at steady state in Sprague-Dawley rat at 1 mg/kg, iv; assay type: ADME, organism-based; design: dose 1 mg/kg, route intravenous; settings: in vivo, read-out: Vdss; how it was run: as §2
KARPAS-299 [14] = assay: Antitumor activity against human KARPAS299 cells expressing NPM-ALK xenografted mouse model assessed as tumor growth inhibition at 20 mg/kg, po; assay type: functional; settings: read-out: GI
[15] = AUC in Sprague-Dawley rat at 1 mg/kg, po; assay type: ADME, organism-based; design: dose 1 mg/kg, route oral; settings: plasma; how it was run: as §2
[16] = Total clearance in Sprague-Dawley rat at 1 mg/kg, iv; assay type: ADME, organism-based; design: dose 1 mg/kg, route intravenous; settings: in vivo; how it was run: as §2
[17] = Half life in Sprague-Dawley rat at 1 mg/kg, iv; assay type: ADME, organism-based; design: dose 1 mg/kg, route intravenous; settings: in vivo; how it was run: as §2
[18] = AUC in cynomolgus monkey at 0.5 mg/kg, po; assay type: ADME, organism-based, Macaca fascicularis; design: dose 0.5 mg/kg, route oral; settings: plasma; how it was run: as §3
[19] = Volume of distribution at steady state in cynomolgus monkey at 0.5 mg/kg, iv; assay type: ADME, organism-based, Macaca fascicularis; design: dose 0.5 mg/kg, route intravenous; settings: in vivo, read-out: Vdss; how it was run: as §3
[20] = Oral bioavailability in Sprague-Dawley rat at 1 mg/kg; assay type: ADME, organism-based; settings: in vivo; how it was run: as §2
[21] = Oral bioavailability in cynomolgus monkey at 0.5 mg/kg; assay type: ADME, organism-based, Macaca fascicularis; settings: in vivo; how it was run: as §3
[22] = Total clearance in cynomolgus monkey at 0.5 mg/kg, iv; assay type: ADME, organism-based, Macaca fascicularis; design: dose 0.5 mg/kg, route intravenous; settings: in vivo; how it was run: as §3
NCI-H2228 = assay: Antitumor activity against human NCI-H2228 cells expressing EML4-ALK xenografted mouse model assessed as tumor growth inhibition at 20 mg/kg, po; assay type: functional; settings: read-out: GI

Mast/stem cell growth factor receptor Kit, sequence (P10721 whole entry): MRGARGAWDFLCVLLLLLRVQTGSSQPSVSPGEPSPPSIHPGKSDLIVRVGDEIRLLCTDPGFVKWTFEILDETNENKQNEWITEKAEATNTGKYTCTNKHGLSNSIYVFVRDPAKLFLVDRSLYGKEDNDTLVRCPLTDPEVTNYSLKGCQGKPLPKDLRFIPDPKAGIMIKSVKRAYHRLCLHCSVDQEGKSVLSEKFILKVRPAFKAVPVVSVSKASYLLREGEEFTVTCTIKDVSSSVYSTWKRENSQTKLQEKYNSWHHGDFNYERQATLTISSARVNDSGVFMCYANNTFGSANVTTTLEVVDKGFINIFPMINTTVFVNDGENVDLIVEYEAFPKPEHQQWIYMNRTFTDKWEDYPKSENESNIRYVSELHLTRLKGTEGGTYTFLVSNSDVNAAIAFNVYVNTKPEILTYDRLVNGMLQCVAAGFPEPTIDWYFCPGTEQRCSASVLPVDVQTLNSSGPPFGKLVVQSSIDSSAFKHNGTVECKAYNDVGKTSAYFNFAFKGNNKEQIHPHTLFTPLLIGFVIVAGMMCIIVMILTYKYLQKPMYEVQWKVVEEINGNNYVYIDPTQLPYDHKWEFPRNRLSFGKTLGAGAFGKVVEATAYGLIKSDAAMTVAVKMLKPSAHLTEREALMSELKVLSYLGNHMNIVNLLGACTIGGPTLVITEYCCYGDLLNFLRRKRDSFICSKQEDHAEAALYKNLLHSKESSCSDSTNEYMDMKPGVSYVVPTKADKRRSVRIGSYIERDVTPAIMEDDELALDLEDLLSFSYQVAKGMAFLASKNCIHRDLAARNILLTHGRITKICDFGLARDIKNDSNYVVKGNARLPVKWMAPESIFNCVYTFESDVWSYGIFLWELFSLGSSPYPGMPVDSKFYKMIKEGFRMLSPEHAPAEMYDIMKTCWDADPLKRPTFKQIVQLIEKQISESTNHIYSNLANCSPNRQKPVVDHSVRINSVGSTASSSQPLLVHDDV

SMILES	IC50 [1] [nM]	IC50 [2] [nM]	IC50 [3] [nM]	microsomal CLint [4] [µL/min/mg]	IC50 [5] [nM]	microsomal CLint [6] [µL/min/mg]	IC50 (KARPAS-299 [7]) [nM]	other results
CCc1cc2c(cc1N1CCN(C3COC3)CC1)C(C)(C)c1[nH]c3cc(C#N)ccc3c1C2=O	> 5000	> 5000	> 5000	–	–	–	–	–
CC1(C)c2ccc(C3CCN(C4CC4)CC3)cc2C(=O)c2c1[nH]c1cc(C#N)ccc21	> 5000	> 5000	882	20	44	59.1	121	–
CC1(C)c2ccc(C3CCN(C4COC4)CC3)cc2C(=O)c2c1[nH]c1cc(C#N)ccc21	> 5000	> 5000	2520	38.6	67	38.6	86.9	–
CC1(C)c2ccc(N3CCN(C4CC4)CC3)cc2C(=O)c2c1[nH]c1cc(C#N)ccc21	> 5000	> 5000	> 5000	24.9	233	16.4	238	–
CC1(C)c2ccc(N3CCN(C4COC4)CC3)cc2C(=O)c2c1[nH]c1cc(C#N)ccc21	> 5000	> 5000	> 5000	20.6	–	14.2	151	–
CCc1cc2c(cc1N1CCN(C3CC3)CC1)C(C)(C)c1[nH]c3cc(C#N)ccc3c1C2=O	> 5000	> 5000	4210	3.3	5.2	22.1	45.8	–
CCc1cc2c(cc1N1CCN(C3CCC3)CC1)C(C)(C)c1[nH]c3cc(C#N)ccc3c1C2=O	> 5000	> 5000	3120	4.4	2.4	15.6	22.4	–
CC1(C)c2cc(N3CCC(N4CCOCC4)CC3)ccc2C(=O)c2c1[nH]c1cc(C#N)ccc21	2990	> 5000	759	72	16	106	26.5	–
Cc1cc2c(cc1N1CCC(N3CCOCC3)CC1)C(C)(C)c1[nH]c3cc(C#N)ccc3c1C2=O	1060	> 5000	186	15.8	–	23	4.8	–
CCCc1cc2c(cc1N1CCC(N3CCOCC3)CC1)C(C)(C)c1[nH]c3cc(C#N)ccc3c1C2=O	> 5000	> 5000	> 5000	58.5	1.1	17.1	26.1	–
CCc1cc2c(cc1N1CCC(N3CCOCC3)CC1)C(C)(C)c1[nH]c3cc(C#N)ccc3c1C2=O [ALECTINIB]	> 5000	> 5000	–	8.7	–	17.7	3	Cmax [8]: 60.8 ng/mL; half-life [9]: 12.6 h; half-life (in vivo [10]): 10.4 h; half-life (in vivo [11]): 8.38 h; Cmax [12]: 55.8 ng/mL; Activity (Mus musculus): Non-toxic; Vd [13]: 9.33 L/kg; inhibition in vivo at 20 mg/kg (KARPAS-299 [14]): 119%; AUC [15]: 1400 ng·h/mL; clearance [16]: 7.79 mL/min/kg; half-life [17]: 17.8 h; AUC [18]: 696 ng·h/mL; Vd [19]: 5.28 L/kg; bioavailability [20]: 65.2%; bioavailability [21]: 50.4%; clearance [22]: 6.04 mL/min/kg; inhibition in vivo at 20 mg/kg (NCI-H2228): 168%

Source: ChEMBL document CHEMBL1938232 (Bioorg Med Chem, 2012)
